From PubChem BioAssay
Calls of active or inactive are those of the source.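 How the source made its calls, unless noted: active means inhibition at or above 50% at 10 µM; inactive means inhibition below 50%.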

Legend:
[1] = inhibitors of TNFa-induced NFkB p65 translocation, primary screen, imaging, HUVEC, MLSMR starter and 10KST1 sets (AID 438;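 active means inhibition above 20% together with a positive visual image hit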;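 further: compound added about 3h40 before a 20 min TNFalpha stimulation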;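 on inhibition: signal is the nuclear over cytoplasmic p65 intensity ratio per well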); details: HUVEC TNFa-induced p65 nuclear translocation; cell count: measured here: nuclei count (cytotoxicity indicator), at 2.08 µM; inhibition: at 2 µM, stronger effect = higher value, 0% TNFa-plus-vehicle, 100% no-TNFa wells
[2] = inhibitors of mutant huntingtin aggregation, primary screen, imaging, exon1htt(103Q)mCFP cells, high-content imaging (AID 483;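 active means visual image review flags a hit and inhibition of aggregation exceeds 20%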;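 further: compound exposure lasted 3 days before fixation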;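 on nuclei count: percent of the per-plate median nuclei count of sample wells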); details: exon1htt(103Q)mCFP cell line, aggregate imaging, at 2 µM; inhibition of aggregation: stronger effect = higher value; nuclei count: measured here: cell count, toxicity
[3] = inhibitors of E-selectin induction by TNFa, primary screen, imaging, HUVEC, immunofluorescence, MLSMR starter and 10KST1 sets (AID 487;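 active means visually confirmed hit in the image check and inhibition above 20%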;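 on inhibition: signal is fraction of cell area covered by stained E-selectin grains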;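 on nuclei count: 100% = median nuclei count of all wells on the same plate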); details: HUVEC TNFalpha-induced E-selectin immunofluorescence imaging, at 2 µM; inhibition: stronger effect = higher value; nuclei count: measured here: cell number, toxicity
[4] = biological target: Voltage-gated potassium channel subunit beta-2 (Rattus norvegicus) (UniProt P62483); assay: KvBeta enzyme negative modulators, primary screen, biochemical, NADPH fluorescence (AID 622;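 active means fluorescence slope higher than the sample average by over 3 SD, cut at about -0.22 in these data, passing the limit was not always enough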;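 further: slope of raw intensity against log time taken from 70 to 1610 s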); details: recombinant KvBeta, 4-cyanobenzaldehyde reduction, at 10 µM, stronger effect = higher value
Voltage-gated potassium channel subunit beta-2 (Rattus norvegicus), sequence (P62483 whole entry, looked up): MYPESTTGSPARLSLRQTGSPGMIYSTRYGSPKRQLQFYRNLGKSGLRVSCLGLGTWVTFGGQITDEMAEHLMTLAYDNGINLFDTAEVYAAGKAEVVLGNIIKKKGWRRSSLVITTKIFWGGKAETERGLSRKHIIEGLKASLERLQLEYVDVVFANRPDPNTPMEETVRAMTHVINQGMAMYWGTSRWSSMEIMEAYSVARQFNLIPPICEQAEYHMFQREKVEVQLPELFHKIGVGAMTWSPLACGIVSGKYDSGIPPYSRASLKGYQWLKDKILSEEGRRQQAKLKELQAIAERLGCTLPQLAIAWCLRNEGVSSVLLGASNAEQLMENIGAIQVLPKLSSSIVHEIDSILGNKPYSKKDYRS

[5] = biological target: Voltage-gated potassium channel subunit beta-2 (Rattus norvegicus) (UniProt P62483); assay: KvBeta positive modulators, primary screen, biochemical, NADPH fluorescence (AID 623;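 active means NADPH fluorescence slope more negative than the mean of all samples by about 3 SD, 99.7% confidence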;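 further: fluorescence intensity change per second fitted from 20 to 320 s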); details: Recombinant KvBeta, NADPH fluorescence decrease slope, 10 min; at 10 µM; stronger effect = lower value
[6] = biological target: Muscarinic acetylcholine receptor M4 (Homo sapiens) (UniProt P08173); assay: compounds altering M4/GIRK thallium flux, either direction, primary screen, M4 allosteric agonist project, cell-based, HEK293 M4/GIRK, BTC-AM (AID 625;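 active means fluorescence slope after compound addition differing from the mean of all tested samples at 99.7% confidence, mostly higher but some lower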;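 further: thallium influx through GIRK channels coupled to M4 in HEK293 cells with BTC-AM dye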); details: at 10 µM, actives lie on both sides
Muscarinic acetylcholine receptor M4 (Homo sapiens), sequence (P08173 whole entry, looked up): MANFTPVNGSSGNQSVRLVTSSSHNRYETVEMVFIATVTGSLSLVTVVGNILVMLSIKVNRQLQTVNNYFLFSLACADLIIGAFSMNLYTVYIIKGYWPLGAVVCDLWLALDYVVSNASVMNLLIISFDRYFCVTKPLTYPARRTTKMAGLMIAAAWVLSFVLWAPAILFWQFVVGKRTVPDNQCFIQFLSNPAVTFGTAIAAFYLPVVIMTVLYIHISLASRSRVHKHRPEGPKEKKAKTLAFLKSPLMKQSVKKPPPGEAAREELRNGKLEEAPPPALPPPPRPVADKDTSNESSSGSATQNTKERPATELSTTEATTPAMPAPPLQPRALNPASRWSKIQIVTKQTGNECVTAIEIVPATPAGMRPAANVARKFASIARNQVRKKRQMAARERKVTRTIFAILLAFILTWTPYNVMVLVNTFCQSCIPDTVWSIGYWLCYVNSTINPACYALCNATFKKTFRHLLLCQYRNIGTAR
How it was run: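 Material: HEK293 cells with M4 receptor and GIRK channels; Times: cells overnight at 37 °C, BTC-AM loading 1 h, reads 2 min total; Technique: kinetic BTC-AM fluorescence sampled at 1 Hz, 10 s pre-addition baseline; Read-out basis: slope over 15–24 s of trace normalized to starting intensity; Controls: carbachol positive, DMSO negative.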

[7] = inhibitors of Sendai virus-induced IRF3 signaling, primary screen, TLR/RLR signaling modifier project, cell-based, Sendai virus stimulus, luciferase, 10K MLSCN set (AID 602276); details: HEK293 RL24 IRF3 luciferase reporter, at 10 µM, stronger effect = higher value;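 further: firefly luciferase from ISG56 promoter only with Renilla not read in this screen; 0% = Sendai virus plus DMSO and 100% = medium plus DMSO without virus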
[8] = inhibitors of poly I:C-induced TLR3 signaling, primary screen, cell-based, poly I:C stimulus, luciferase, 10K MLSCN set (AID 602277;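 active means inhibition of the reporter signal at or above 50%; inactive means inhibition below 50%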); details: HEK293-TLR3 RL24 IRF3 luciferase reporter, at 10 µM, stronger effect = higher value

SMILES	cell count [1]	inhibition [1]	inhibition of aggregation [2]	nuclei count [2] [%]	inhibition [3]	nuclei count [3] [%]	fluorescence slope [4]	NADPH fluorescence slope [5]	fluorescence slope [6]	inhibition [7]	inhibition [8]
Cc1noc(C)c1C(=O)Nc1sc(C)c(C)c1C#N	264	3.7% (inactive)	7.6% (inactive)	87.5	-40.3% (inactive)	103	-0.436 (inactive)	-2.4e-06 (inactive)	0.00444 (inactive)	-9.52% (inactive)	-43.8% (inactive)
CCc1ccccc1NC(=O)CN(c1cccc(OC)c1)S(C)(=O)=O	345	2.5% (inactive)	-3.1% (inactive)	99	-28.2% (inactive)	111	-0.544 (inactive)	-7.9e-05 (inactive)	0.00451 (inactive)	-7.55% (inactive)	-6.22% (inactive)
Oc1cccc2ccc(Nc3ccccn3)nc12	583	-9.7% (inactive)	-24.8% (inactive)	82.5	11.4% (inactive)	99.8	-0.563 (inactive)	-3.9e-05 (inactive)	0.0033 (inactive)	11% (inactive)	97.5% (active)
Brc1ccc(C2=Nn3c(nnc3-c3ccncc3)SC2)cc1	369	2.2% (inactive)	-12.9% (inactive)	123	-12.7% (inactive)	117	-0.544 (inactive)	3.4e-05 (inactive)	0.00451 (inactive)	13.7% (inactive)	0.85% (inactive)
O=C1CC2CS(=O)(=O)CC2N1c1ccc(Oc2ccccc2)cc1 (centres undefined)	330	3.1% (inactive)	5.7% (inactive)	88.5	-33.8% (inactive)	106	-0.395 (inactive)	-8.8e-05 (inactive)	0.00573 (inactive)	17.3% (inactive)	33% (inactive)
CC(=O)Nc1ccc(NC2=CC(=O)CC(C)(C)C2)cc1	424	1% (inactive)	14% (inactive)	107	-60% (inactive)	119	-0.541 (inactive)	-5.8e-05 (inactive)	0.00709 (inactive)	18.6% (inactive)	17.5% (inactive)
O=C(Cc1ccsc1-c1ccccc1)NO	483	-1.2% (inactive)	11.3% (inactive)	76	44.1% (inactive)	57.7	-0.46 (inactive)	-3.2e-05 (inactive)	0.00508 (inactive)	17.8% (inactive)	11.3% (inactive)
Cc1cc(NC(=O)c2ccc3nc(-c4ccccc4)c(-c4ccccc4)nc3c2)no1	536	-0.9% (inactive)	-14.8% (inactive)	102	-66.9% (inactive)	106	-0.463 (inactive)	-2.8e-05 (inactive)	0.00551 (inactive)	-16% (inactive)	-16.7% (inactive)
Cc1cnnc2c1-c1nonc1CC2	347	2% (inactive)	-17.8% (inactive)	109	5.6% (inactive)	116	-0.529 (inactive)	3.9e-05 (inactive)	0.00506 (inactive)	17.8% (inactive)	14.6% (inactive)
Cc1ccc(NC(=O)N2CCC(c3nc4c(nnn4Cc4cccc(Cl)c4)c(=O)[nH]3)CC2)cc1	811	-4.8% (inactive)	-2.1% (inactive)	55.6	-3.8% (inactive)	124	-0.569 (inactive)	-7.6e-06 (inactive)	0.00576 (inactive)	8.55% (inactive)	21.7% (inactive)
Nc1nc(SCCOc2ccccc2)n[nH]1	256	-3% (inactive)	18.6% (inactive)	76.7	-41.8% (inactive)	105	-0.571 (inactive)	-1.8e-05 (inactive)	0.00618 (inactive)	4.33% (inactive)	3.33% (inactive)
COC(=O)COc1ccc(S(=O)(=O)NCCC2=CCCCC2)cc1	515	-0.5% (inactive)	29% (inactive)	79.1	-31.4% (inactive)	107	-0.544 (inactive)	-2.1e-05 (inactive)	0.00377 (inactive)	15.8% (inactive)	20.7% (inactive)
COc1cc2[nH]c(=O)n(CCCCCC(=O)NCCCN3CCCC3=O)c(=O)c2cc1OC	703	-23.7% (inactive)	3.9% (inactive)	102	-42.1% (inactive)	124	-0.457 (inactive)	-7.1e-05 (inactive)	0.0052 (inactive)	13.3% (inactive)	22.1% (inactive)
COc1cccc(CNC(=O)CCn2c(=O)oc3ccccc32)c1	277	-11.3% (inactive)	21.1% (inactive)	8.9	-28.3% (inactive)	104	-0.551 (inactive)	5e-05 (inactive)	0.0058 (inactive)	14.4% (inactive)	20.5% (inactive)
O=c1c2ccccc2c(C=Nc2ccc(Cl)cn2)c(O)n1-c1cc(Cl)ccc1N1CCOCC1	164	14.4% (inactive)	-6.2% (inactive)	83.8	-0.8% (inactive)	90.3	-0.551 (inactive)	-6e-05 (inactive)	0.00995 (inactive)	7.35% (inactive)	-5.13% (inactive)
COCCNC(=O)c1ccc2c(c1)nc(C)n2-c1cccc(F)c1	292	19.4% (inactive)	-2% (inactive)	99.8	-16.6% (inactive)	98.7	-0.572 (inactive)	-3.3e-05 (inactive)	0.00562 (inactive)	15.5% (inactive)	17.5% (inactive)
COc1cccc(NC(=O)Nc2cccs2)c1	355	-1.5% (inactive)	-5.7% (inactive)	93.5	9.9% (inactive)	115	-0.483 (inactive)	0.00014 (inactive)	0.00925 (active)	-20.2% (inactive)	-76.7% (inactive)
Cc1cccc(C)c1OCC(=O)Nc1cccc(NC(=O)c2ccco2)c1	464	-9.5% (inactive)	23.3% (inactive)	87.7	-10.3% (inactive)	96.3	-0.447 (inactive)	5.1e-06 (inactive)	0.00569 (inactive)	13.3% (inactive)	9.13% (inactive)
CCCC(O)(CCN(C)C)c1ccc(OC)cc1 (centres undefined)	701	6.7% (inactive)	18.4% (inactive)	95.2	-50.6% (inactive)	87.3	-0.543 (inactive)	-8.4e-06 (inactive)	0.00506 (inactive)	21.2% (inactive)	29.6% (inactive)
